Experimental data from ChEMBL document CHEMBL4619807, “Exploration of Alternative Scaffolds for P2Y14 Receptor Antagonists Containing a Biaryl Core” (J Med Chem, 2020).
≈ marks a conversion by molar mass, not a printed value. Calls of active or inactive are those of the source. No cut-off for these calls is given here.

Key:
Cannabinoid receptor 1 [1] = biological target: T1, Cannabinoid receptor 1 (Homo sapiens, UniProt P21554); assay: Agonist activity at CB1 receptor (unknown origin)
Method in brief: (§1)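 Tested through the Psychoactive Drug Screening Program as functional agonist and antagonist at CB1 and CB2 cannabinoid receptors, with an upper test concentration of 10 μM.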

Cannabinoid receptor 1 [2] = biological target: T1, Cannabinoid receptor 1; assay: Antagonist activity at CB1 receptor (unknown origin); method in brief: as §1
Cannabinoid receptor 2 [3] = biological target: T2, Cannabinoid receptor 2 (Homo sapiens, UniProt P34972); assay: Antagonist activity at CB2 receptor (unknown origin); method in brief: as §1
Mus musculus = assay: Antiasthmatic activity in Aspergillus oryzae protease-mediated C57BL/6J mouse model of allergic asthma assessed as reduction in eosinophil infiltration in bronchoalveolar lavage fluid at 10 mg/kg, ip dosed 30 mins before OVA aerosol challenge and measured 2 days post-challenge by cell differential count assay; type: functional, organism-based
Cannabinoid receptor 2 [4] = biological target: T2, Cannabinoid receptor 2; assay: Agonist activity at CB2 receptor (unknown origin); method in brief: as §1
[5] = Aqueous solubility at pH 7.4 by pION method; type: physicochemical
Method in brief: (§2)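 Equilibrium aqueous solubility measured by the pION method at pH 4.0 and at pH 7.4, in μg/mL; mean ± SD.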

[6] = Aqueous solubility at pH 4 by pION method; type: physicochemical; method in brief: as §2
P2Y purinoceptor 14 [7] = biological target: T3, P2Y purinoceptor 14 (Homo sapiens, UniProt Q15391); assay: Inhibition of MRS4174 binding to human P2Y14R expressed in CHO cells pre-incubated for 30 mins before MRS4174 addition and further incubated for 30 mins at pH 7.4 by flow cytomtery based competitive fluorescence assay; type: cell-based
T3 sequence (Q15391 whole entry): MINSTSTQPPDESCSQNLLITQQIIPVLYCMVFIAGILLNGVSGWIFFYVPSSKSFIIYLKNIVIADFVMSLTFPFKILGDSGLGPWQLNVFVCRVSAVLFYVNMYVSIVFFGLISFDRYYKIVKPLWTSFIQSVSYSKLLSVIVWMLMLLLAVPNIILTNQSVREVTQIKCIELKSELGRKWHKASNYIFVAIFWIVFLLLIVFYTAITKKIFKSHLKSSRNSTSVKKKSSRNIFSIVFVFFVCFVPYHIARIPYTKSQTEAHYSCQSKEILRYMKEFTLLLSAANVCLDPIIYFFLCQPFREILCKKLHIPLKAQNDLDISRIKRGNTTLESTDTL

[8] = Binding affinity to sigma 2 receptor (unknown origin); design: species or system Homo sapiens
Homo sapiens = species on record: Homo sapiens; assay: Selectivity index, ratio of IC50 for inhibition of MRS4174 binding to human P2Y14R expressed in CHO cells to IC50 for inhibition of MRS4174 binding to mouse P2Y14R expressed in […] cells; type: cell-based
Method in brief: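 Ratio of human to mouse IC50 from fluorescent-tracer binding. Human P2Y14R was in CHO cells in a 96-well format. Mouse P2Y14R was in HEK293 cells, with 30 min antagonist pre-incubation and then 20 nM tracer for 30 min at 37 °C. Both read by flow cytometry.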

P2Y purinoceptor 14 [9] = biological target: T4, P2Y purinoceptor 14 (Mus musculus, UniProt Q9ESG6); assay: Inhibition of MRS4174 binding to mouse P2Y14R expressed in HEK293 cells pre-incubated for 30 mins before MRS4174 addition and further incubated for 30 mins by flow cytomtery based competitive fluorescence assay; type: cell-based
T4 sequence (Q9ESG6 whole entry): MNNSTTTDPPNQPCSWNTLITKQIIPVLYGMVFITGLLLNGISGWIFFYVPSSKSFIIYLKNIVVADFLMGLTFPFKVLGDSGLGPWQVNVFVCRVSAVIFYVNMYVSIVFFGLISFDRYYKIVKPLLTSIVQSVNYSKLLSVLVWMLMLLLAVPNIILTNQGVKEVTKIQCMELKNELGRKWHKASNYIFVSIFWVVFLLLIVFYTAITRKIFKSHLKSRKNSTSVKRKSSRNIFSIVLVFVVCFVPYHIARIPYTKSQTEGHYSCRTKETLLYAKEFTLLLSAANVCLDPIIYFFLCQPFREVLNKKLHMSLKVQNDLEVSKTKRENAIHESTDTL
Method in brief: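 Competitive whole-cell binding in HEK293 cells stably expressing N-terminally HA-tagged mouse P2Y14R, grown in a 24-well plate to 80–90% confluency. Antagonist given at 1 nM–100 μM in serum-containing EMEM for 30 min at 37 °C, then tracer added at 20 nM final for 30 min.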

[10] = biological target: Delta-type opioid receptor (Homo sapiens, UniProt P41143); assay: Binding affinity to DOR (unknown origin)
[11] = Unbound fraction in human plasma; type: ADME, cell-free
Method in brief: (§3)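 Plasma protein binding measured at 10 μM compound in human and mouse plasma, expressed as percent unbound (mean ± SD). Verapamil and warfarin were positive controls.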

[12] = Unbound fraction in mouse plasma; type: ADME, cell-free; method in brief: as §3
[13] = biological target: Sigma non-opioid intracellular receptor 1 (Homo sapiens, UniProt Q99720); assay: Binding affinity to sigma 1 receptor (unknown origin)
D(1B) dopamine receptor = D(1B) dopamine receptor (Homo sapiens, UniProt P21918); assay: Binding affinity to dopamine D5 receptor (unknown origin)
Translocator protein = Translocator protein (Homo sapiens, UniProt P30536); assay: Binding affinity to TSPO receptor (unknown origin)
[14] = Permeability from apical to basolateral side in human Caco2 cells; type: ADME, cell-based; conditions: caco-2
[15] = biological target: Voltage-gated inwardly rectifying potassium channel KCNH2 (Homo sapiens, UniProt Q12809); assay: Inhibition of human ERG
Cytochrome P450 2C19 = Cytochrome P450 2C19 (Homo sapiens, UniProt P33261); assay: Inhibition of CYP2C19 (unknown origin); type: ADME
[16] = Cmax in rat at 10 mg/kg, ip after 3 to 4 hrs; type: ADME, organism-based; design: dose 10 mg/kg, route intraperitoneal; conditions: in vivo
Method in brief: (§4)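 Rats dosed intraperitoneally at 1, 3 and 10 mg/kg and intravenously at 0.5 mg/kg. Solubilizing vehicle was aqueous DMSO. Plasma concentrations followed over time up to 12 h. Bioavailability derived from ip exposure relative to the iv dose.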

[17] = Drug level in rat at 10 mg/kg, ip after 12 hrs; type: ADME, organism-based; conditions: in vivo; method in brief: as §4
[18] = Plasma concentration in rat at 1 mg/kg, ip after 4 hrs; type: ADME, organism-based; method in brief: as §4
[19] = Stability in rat plasma assessed as compound remaining level at 120 mins; type: ADME, cell-free; conditions: 2 h
[20] = Half life in rat liver microsomes; type: ADME, Microsome
Cytochrome P450 2D6 = Cytochrome P450 2D6 (Homo sapiens, UniProt P10635); assay: Inhibition of CYP2D6 (unknown origin); type: ADME
[21] = Lipophilicity, change in Constant K of the compound by RP-HPLC analysis relative to PPTN; type: physicochemical
Method in brief: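 Lipophilicity taken from reversed-phase HPLC retention time on a C18 column. Elution used a 20 min gradient of 10 to 100% acetonitrile in 10 mM triethylammonium acetate. Reported as Δk against the reference antagonist.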

[22] = Half life in human liver microsomes; type: ADME, Microsome
[23] = Bioavailability in rat at 1 to 10 mg/kg, ip; type: ADME, organism-based; conditions: in vivo; method in brief: as §4
[24] = Stability in simulated intestinal fluid assessed as compound remaining level at 120 mins; type: physicochemical; conditions: simulated gi fluid, 2 h
HepG2 = assay: Toxicity in human HepG2 cells; type: cell-based
[25] = Plasma concentration in rat at 1 mg/kg, ip after 2 hrs; type: ADME, organism-based; method in brief: as §4
[26] = Half life in mouse liver microsomes; type: ADME, Microsome
[27] = Stability in human plasma assessed as compound remaining level at 120 mins; type: ADME, cell-free; conditions: 2 h
[28] = Tmax in rat at 10 mg/kg, ip; type: ADME, organism-based; conditions: in vivo; method in brief: as §4
Cytochrome P450 2C9 = Cytochrome P450 2C9 (Homo sapiens, UniProt P11712); assay: Inhibition of CYP2C9 (unknown origin); type: ADME
[29] = Half life in rat at 1 mg/kg, ip; type: ADME, organism-based; conditions: in vivo
[30] = Stability in simulated gastric fluid assessed as compound remaining level at 120 mins; type: physicochemical; conditions: simulated gi fluid, 2 h
[31] = Stability in mouse plasma assessed as compound remaining level at 120 mins; type: ADME, cell-free; conditions: 2 h
[32] = Half life in rat at 0.5 mg/kg, iv; type: ADME, organism-based; conditions: in vivo
[33] = Binding affinity to 5HT6 receptor (unknown origin); design: species or system Homo sapiens
[34] = biological target: 5-hydroxytryptamine receptor 1D (Homo sapiens, UniProt P28221); assay: Binding affinity to 5HT1D receptor (unknown origin)
Chain of 5-hydroxytryptamine receptor 1D (P28221 whole entry): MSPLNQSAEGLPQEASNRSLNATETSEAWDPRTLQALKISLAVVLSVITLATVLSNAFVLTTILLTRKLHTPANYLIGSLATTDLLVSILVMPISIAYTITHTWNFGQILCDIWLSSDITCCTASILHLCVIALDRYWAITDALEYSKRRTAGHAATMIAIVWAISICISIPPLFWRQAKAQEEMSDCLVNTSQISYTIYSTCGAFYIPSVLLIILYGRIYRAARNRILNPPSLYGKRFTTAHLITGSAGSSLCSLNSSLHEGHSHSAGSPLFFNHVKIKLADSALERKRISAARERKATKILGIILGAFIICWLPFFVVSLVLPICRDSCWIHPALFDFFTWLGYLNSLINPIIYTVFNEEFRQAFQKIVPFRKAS

T2 sequence (P34972 whole entry): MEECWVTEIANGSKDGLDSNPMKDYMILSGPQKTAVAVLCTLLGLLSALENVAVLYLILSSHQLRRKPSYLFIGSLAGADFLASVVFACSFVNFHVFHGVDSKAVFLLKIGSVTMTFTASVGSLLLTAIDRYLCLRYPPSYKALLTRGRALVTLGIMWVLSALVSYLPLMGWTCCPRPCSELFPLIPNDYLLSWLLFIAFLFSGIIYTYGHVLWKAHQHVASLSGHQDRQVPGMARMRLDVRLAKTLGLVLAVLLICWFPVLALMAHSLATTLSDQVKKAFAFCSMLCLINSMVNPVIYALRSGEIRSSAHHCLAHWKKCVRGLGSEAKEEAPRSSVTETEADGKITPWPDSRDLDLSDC
Chain of Delta-type opioid receptor (P41143 whole entry): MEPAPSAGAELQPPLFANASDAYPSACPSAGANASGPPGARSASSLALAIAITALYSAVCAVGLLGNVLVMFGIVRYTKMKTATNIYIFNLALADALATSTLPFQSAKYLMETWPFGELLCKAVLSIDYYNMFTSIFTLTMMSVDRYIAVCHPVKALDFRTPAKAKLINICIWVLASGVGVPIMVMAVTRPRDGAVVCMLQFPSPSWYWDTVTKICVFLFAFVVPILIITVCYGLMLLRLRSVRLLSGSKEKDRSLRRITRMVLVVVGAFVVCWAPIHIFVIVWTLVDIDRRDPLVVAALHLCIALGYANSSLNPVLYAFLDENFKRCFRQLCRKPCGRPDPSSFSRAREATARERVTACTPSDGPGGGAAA
T1 sequence (P21554 whole entry): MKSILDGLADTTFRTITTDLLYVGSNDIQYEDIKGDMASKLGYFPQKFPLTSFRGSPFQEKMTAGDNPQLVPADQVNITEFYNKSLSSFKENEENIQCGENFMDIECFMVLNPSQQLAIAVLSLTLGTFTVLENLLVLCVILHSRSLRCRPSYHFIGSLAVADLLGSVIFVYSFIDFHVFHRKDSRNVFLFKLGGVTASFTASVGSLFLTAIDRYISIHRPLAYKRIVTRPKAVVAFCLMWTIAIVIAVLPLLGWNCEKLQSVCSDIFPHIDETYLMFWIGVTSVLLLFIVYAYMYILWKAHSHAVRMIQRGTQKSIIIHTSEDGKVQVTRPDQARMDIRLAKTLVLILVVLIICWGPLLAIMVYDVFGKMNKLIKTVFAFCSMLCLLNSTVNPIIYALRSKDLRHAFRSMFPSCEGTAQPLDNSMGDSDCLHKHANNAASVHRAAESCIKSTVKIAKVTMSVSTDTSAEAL
Chain of Cytochrome P450 2C9 (P11712 whole entry): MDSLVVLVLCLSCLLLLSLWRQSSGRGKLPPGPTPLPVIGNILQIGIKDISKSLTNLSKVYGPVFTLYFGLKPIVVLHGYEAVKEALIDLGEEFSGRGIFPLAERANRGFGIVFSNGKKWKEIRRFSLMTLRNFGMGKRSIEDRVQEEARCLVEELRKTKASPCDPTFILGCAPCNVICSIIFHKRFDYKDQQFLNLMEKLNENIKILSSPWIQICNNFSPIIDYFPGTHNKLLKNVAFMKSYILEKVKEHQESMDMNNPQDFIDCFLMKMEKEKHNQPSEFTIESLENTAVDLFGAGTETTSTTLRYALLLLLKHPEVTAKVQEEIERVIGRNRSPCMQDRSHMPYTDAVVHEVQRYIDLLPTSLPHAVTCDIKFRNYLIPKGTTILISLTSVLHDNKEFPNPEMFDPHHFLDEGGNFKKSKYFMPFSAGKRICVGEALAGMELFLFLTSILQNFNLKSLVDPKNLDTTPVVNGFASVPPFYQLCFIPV
Chain of D(1B) dopamine receptor (P21918 whole entry): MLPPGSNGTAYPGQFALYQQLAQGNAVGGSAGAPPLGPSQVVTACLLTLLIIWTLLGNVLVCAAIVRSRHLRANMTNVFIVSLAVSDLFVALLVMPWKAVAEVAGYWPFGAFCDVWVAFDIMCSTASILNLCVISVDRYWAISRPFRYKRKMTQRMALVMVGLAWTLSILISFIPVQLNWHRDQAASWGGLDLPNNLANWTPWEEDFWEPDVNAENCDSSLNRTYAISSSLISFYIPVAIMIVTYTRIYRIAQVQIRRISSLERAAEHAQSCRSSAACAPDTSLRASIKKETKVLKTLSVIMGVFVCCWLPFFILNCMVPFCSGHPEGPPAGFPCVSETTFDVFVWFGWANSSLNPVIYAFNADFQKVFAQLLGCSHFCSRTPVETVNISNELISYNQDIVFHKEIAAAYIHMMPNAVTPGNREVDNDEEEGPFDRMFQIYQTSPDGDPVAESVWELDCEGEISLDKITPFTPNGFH
Chain of Voltage-gated inwardly rectifying potassium channel KCNH2 (Q12809 whole entry): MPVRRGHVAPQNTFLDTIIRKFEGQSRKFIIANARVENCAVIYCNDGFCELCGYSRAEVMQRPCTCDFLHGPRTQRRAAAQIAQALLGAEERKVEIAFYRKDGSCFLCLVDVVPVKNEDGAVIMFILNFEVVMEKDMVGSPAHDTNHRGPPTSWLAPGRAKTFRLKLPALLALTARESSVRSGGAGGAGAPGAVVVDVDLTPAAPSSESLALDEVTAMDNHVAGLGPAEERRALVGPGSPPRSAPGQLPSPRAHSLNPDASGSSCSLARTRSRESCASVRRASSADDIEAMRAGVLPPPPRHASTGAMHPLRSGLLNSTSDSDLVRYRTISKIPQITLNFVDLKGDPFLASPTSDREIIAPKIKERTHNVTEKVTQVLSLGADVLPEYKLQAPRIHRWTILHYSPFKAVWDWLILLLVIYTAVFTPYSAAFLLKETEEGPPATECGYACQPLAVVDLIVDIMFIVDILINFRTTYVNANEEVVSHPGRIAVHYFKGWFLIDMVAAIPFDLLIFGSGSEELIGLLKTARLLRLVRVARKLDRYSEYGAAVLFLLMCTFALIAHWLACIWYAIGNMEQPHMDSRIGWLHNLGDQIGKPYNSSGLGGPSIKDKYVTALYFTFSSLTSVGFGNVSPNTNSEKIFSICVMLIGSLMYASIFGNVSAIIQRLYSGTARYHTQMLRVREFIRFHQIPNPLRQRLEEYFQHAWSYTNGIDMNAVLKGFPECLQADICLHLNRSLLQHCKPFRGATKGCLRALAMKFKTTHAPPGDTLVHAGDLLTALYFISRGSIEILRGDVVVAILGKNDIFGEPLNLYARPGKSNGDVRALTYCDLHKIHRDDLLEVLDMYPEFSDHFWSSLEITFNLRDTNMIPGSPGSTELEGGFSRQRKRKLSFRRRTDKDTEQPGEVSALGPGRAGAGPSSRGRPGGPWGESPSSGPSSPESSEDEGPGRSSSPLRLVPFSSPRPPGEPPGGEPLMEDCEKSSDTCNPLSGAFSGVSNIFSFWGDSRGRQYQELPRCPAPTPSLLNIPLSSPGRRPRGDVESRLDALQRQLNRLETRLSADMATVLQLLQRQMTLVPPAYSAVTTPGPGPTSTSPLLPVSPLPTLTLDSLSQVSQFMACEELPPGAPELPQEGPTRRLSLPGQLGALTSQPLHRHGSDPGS
Chain of Cytochrome P450 2C19 (P33261 whole entry): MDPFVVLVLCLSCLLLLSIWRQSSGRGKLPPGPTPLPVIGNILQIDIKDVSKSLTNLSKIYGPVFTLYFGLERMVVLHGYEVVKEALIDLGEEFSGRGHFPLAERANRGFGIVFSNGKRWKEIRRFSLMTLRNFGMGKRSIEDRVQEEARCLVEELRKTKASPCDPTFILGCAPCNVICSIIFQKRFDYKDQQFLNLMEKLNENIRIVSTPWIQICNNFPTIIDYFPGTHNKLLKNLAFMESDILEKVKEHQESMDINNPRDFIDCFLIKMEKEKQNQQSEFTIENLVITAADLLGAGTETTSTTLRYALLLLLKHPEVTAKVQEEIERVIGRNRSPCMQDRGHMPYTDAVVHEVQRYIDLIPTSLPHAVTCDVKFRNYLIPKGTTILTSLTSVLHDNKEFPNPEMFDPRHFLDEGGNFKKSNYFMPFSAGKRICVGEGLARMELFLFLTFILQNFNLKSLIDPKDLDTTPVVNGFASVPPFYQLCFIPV
Chain of Cytochrome P450 2D6 (P10635 whole entry): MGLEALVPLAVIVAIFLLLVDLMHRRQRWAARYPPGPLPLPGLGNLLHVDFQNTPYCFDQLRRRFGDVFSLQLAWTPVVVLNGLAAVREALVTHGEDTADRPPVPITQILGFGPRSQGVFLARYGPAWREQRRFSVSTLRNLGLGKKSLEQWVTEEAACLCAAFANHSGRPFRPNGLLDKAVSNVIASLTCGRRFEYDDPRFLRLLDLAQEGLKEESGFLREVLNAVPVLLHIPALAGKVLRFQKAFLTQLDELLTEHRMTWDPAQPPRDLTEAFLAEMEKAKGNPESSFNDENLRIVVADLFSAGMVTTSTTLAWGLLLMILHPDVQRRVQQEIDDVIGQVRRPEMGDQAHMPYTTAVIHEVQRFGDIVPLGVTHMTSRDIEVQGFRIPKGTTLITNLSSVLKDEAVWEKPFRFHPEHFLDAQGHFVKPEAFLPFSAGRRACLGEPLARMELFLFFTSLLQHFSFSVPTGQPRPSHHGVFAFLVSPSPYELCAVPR
Chain of Sigma non-opioid intracellular receptor 1 (Q99720 whole entry): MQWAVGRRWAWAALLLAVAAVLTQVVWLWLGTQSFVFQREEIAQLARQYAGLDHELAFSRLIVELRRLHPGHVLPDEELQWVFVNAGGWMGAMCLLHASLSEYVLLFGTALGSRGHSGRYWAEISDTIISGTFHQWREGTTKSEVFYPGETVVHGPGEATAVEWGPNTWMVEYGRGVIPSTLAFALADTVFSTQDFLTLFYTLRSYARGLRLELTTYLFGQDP

O=C(O)c1cc(-c2ccc(C3CCNCC3)cc2)c2ccc(-c3ccc(C(F)(F)F)cc3)cc2c1 [PPTN]
EC50 (Cannabinoid receptor 1 [1]): > 10000 nM
EC50 (Cannabinoid receptor 1 [2]): > 10000 nM
EC50 (Cannabinoid receptor 2 [3]): > 10000 nM
Activity (Mus musculus): Active
EC50 (Cannabinoid receptor 2 [4]): > 10000 nM
solubility ([5]; buffer): 0.36 µg/mL (≈ 0.757 µM)
solubility ([6]; buffer): 1.1 µg/mL (≈ 2.31 µM)

O=C(O)c1cc(-c2ccc(C34CCNCC3C4(F)F)cc2)cc(-n2cc(-c3ccc(C(F)(F)F)cc3)nn2)c1 (stereo not given)
IC50 (P2Y purinoceptor 14 [7]): 639 nM

O=C(O)c1cc(-c2ccc(C34CCNCC3C4)cc2)cc(-n2cc(-c3ccc(C(F)(F)F)cc3)nn2)c1 (stereo not given)
Ki [8]: 300 nM
Ratio IC50 (Homo sapiens): 3.3
IC50 (P2Y purinoceptor 14 [7]): 359 nM
IC50 (P2Y purinoceptor 14 [9]): 1160 nM
Ki [10]: 2630 nM

O=C(O)c1cc(-c2ccc(C3CCNCC3)cc2)cc(-c2cn(-c3ccc(C(F)(F)F)cc3)nn2)c1
Fu [11]: 1.25%
EC50 (Cannabinoid receptor 1 [1]): > 10000 nM
EC50 (Cannabinoid receptor 1 [2]): > 10000 nM
EC50 (Cannabinoid receptor 2 [3]): > 10000 nM
Activity (Mus musculus): Active
EC50 (Cannabinoid receptor 2 [4]): > 10000 nM
Fu [12]: 1.33%
Ki [10]: 3790 nM

O=C(O)c1[nH]c(-c2ccc(C3=CCNCC3)cc2)cc1-n1cc(-c2ccc(C(F)(F)F)cc2)nn1
IC50 (P2Y purinoceptor 14 [7]): > 100000 nM

NC(=O)c1ccc(-c2cc(C(=O)O)cc(-c3cn(-c4ccc(C(F)(F)F)cc4)nn3)c2)cc1
Ki [13]: 500 nM
Ki [8]: 2910 nM
Ki [10]: 2480 nM

CC(=O)N1CCC(c2ccc(-c3cc(C(=O)O)cc4cc(-c5ccc(C(F)(F)F)cc5)ccc34)cc2)CC1
Ki (D(1B) dopamine receptor): 4380 nM
Activity (Mus musculus): Active
solubility ([5]; buffer): 2.32 µg/mL (≈ 4.48 µM)
Ki (Translocator protein): 510 nM
solubility ([6]; buffer): 0.09 µg/mL (≈ 0.174 µM)

C#CCCCCN1CCC(c2ccc(-c3cc(C(=O)O)cc4cc(-c5ccc(C(F)(F)F)cc5)ccc34)cc2)CC1
Activity (Mus musculus): Active

O=C(O)c1cc(-c2ccc(C34CCN(CC3)CC4)cc2)cc(-n2cc(-c3ccc(C(F)(F)F)cc3)nn2)c1
Papp [14]: 0.09 ×10⁻⁶ cm/s
IC50 [15]: 16800 nM
IC50 (Cytochrome P450 2C19): > 30000 nM
Cmax [16]: 900 ng/mL
Drug uptake [17]: 200 to 400 ng/kg
concentration at 4 h [18]: 163 nM
Stability [19]: 89.4%
t1/2 [20]: 1.8 h
IC50 (Cytochrome P450 2D6): > 30000 nM
fold change (FC) [21]: -0.09
solubility ([5]; aqueous, read-out: solubility): 0.1 to 1.1 µg/mL (≈ 0.193 to 2.12 µM)
t1/2 [22]: 3.2 h
bioavailability [23]: 100%
Stability [24]: 102%
IC50 (P2Y purinoceptor 14 [7]): 105 nM
IC50 (HepG2): > 20000 nM
concentration at 2 h [25]: 206 nM
solubility ([6]; aqueous, read-out: solubility): 2.8 to 14.5 µg/mL (≈ 5.4 to 27.9 µM)
t1/2 [26]: 5.18 h
Stability [27]: 86.8%
Tmax [28]: 3 to 4 h
IC50 (Cytochrome P450 2C9): > 30000 nM
IC50 (P2Y purinoceptor 14 [9]): 845 nM
half-life [29]: 4.6 h
Stability [30]: 106%
Stability [31]: 79.5%
half-life [32]: 0.72 h

NC(=O)c1ccc(-c2cc(C(=O)O)cc(-n3cc(-c4ccc(C(F)(F)F)cc4)nn3)c2)cc1
Ratio IC50 (Homo sapiens): 3.4
Ki [33]: 6890 nM
IC50 (P2Y purinoceptor 14 [9]): 902 nM

O=C(O)c1cc(-c2ccc(C3CCNCC3)cc2)cc(-n2cc(-c3ccc(C(F)(F)F)cc3)nn2)c1
Activity (Mus musculus): inactive

NC(=O)c1cc(-c2ccc(C3CCNCC3)cc2)cc(-n2cc(-c3ccc(C(F)(F)F)cc3)nn2)c1
IC50 (P2Y purinoceptor 14 [7]): > 100000 nM

NCCCNC(=O)c1ccc(-c2cc(C(=O)O)cc(-n3cc(-c4ccc(C(F)(F)F)cc4)nn3)c2)s1
Ki [34]: 4340 nM
Activity (Mus musculus): Active
Fu [12]: 0.83%

O=C(O)c1cc(-c2ccc(N3CCNCC3)cc2)cc(-n2cc(-c3ccc(C(F)(F)F)cc3)nn2)c1
Ki [8]: 6700 nM
Ratio IC50 (Homo sapiens): 2.1

C[N+]12CCC(c3ccc(-c4cc(C(=O)O)cc5cc(-c6ccc(C(F)(F)F)cc6)ccc45)cc3)(CC1)CC2
Fu [11]: 1.13%
Fu [12]: 0.94%
fold change (FC) [21]: 0.24
solubility ([5]; buffer): 1.72 µg/mL
IC50 (P2Y purinoceptor 14 [7]): 38.3 nM
solubility ([6]; buffer): 2.24 µg/mL
IC50 (P2Y purinoceptor 14 [9]): 56.3 nM
